Compounds with a hit are over-represented: about 5.7% of the library has one in this group of screens.
Calb FLC – C. albicans growth modulation with fluconazole; growth inhibition, % (concentration not given with the values); C. albicans CaCi-2 (fluconazole-resistant clinical isolate) + fluconazole, Alamar Blue growth, 48 h; AID 1979; actives 0.57% (n = 300,000);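 active means growth inhibition above about 58% in most replicates, limit read from the data, passing the limit was not always enough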;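 further: all wells also contain fluconazole at 8 µg/ml as a sub-toxic cotreatment; 0% = median of DMSO wells and 100% = median of geldanamycin control wells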
SKKanGAS inh – blocks kanamycin growth of S. pyogenes SKKanGAS strain; BacTiter-Glo, 6 h; inhibition, % at 7.5 µM; actives 1.3% (n = 300,000); AID 1662;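 active means mean replicate score, as percent of positive control median, at least 50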;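 further: strain carries kanamycin resistance gene driven by streptokinase promoter and grows in 40 µg/ml kanamycin; loss of luminescence reflects streptokinase promoter inhibition or plain growth inhibition; 0% = median of DMSO wells and 100% = positive control at its reference dose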
Mdm2-MdmX inh – human Mdm2/MdmX binding inhibition | actives 3% (n = 330,000) | inhibition, % at 8 µM | SaOS-2 split-luciferase Mdm2/MdmX complementation, luminescence | AID 485346;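 active means inhibition of at least 50% at 8 µM in the primary screen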
Target sequence (O15151 whole entry, looked up): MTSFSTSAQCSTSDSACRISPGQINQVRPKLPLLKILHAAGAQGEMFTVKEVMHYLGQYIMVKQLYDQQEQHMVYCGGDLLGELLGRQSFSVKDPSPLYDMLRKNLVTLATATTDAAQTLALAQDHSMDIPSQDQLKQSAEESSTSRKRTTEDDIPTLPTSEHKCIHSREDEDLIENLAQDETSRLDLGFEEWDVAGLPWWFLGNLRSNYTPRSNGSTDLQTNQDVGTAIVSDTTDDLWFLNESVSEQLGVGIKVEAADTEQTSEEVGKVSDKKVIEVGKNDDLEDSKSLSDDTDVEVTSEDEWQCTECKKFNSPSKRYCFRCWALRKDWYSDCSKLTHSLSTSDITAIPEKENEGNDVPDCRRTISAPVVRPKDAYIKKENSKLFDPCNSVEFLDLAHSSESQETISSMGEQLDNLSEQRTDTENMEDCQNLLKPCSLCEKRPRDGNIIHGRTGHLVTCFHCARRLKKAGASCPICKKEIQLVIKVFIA
Target sequence (Q00987 whole entry, looked up): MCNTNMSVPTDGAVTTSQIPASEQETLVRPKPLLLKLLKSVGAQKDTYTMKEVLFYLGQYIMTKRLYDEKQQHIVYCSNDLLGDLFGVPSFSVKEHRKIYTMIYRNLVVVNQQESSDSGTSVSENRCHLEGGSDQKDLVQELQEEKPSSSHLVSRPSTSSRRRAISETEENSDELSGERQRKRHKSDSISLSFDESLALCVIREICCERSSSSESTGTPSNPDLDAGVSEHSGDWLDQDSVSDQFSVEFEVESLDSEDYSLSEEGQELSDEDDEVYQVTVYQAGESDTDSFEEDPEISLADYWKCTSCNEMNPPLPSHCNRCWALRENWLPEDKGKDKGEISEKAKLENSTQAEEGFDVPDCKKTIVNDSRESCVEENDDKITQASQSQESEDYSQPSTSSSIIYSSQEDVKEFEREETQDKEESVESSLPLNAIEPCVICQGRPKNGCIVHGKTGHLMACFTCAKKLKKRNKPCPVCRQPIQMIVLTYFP
Beta cell apopt – blocks beta cell apoptosis | protection from apoptosis, % (test concentration not listed) | INS-1E cytokine-induced death, ATP luminescence, 48 h; percent of positive-control rescue, neutral wells zero | actives 0.8% (n = 300,000) | AID 435005;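 active means Every replicate reaches about 75%, or at least half do and their mean reaches it too, limit read from the data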;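 further: 0% = cytokine-treated negative control wells and 100% = positive control rescue; higher means more ATP so stronger rescue from cytokine killing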
T cruzi repl – T. cruzi replication inhibition. T. cruzi beta-gal in NIH3T3, luminescence, 90 h. inhibition, % (concentration not given with the values). actives 1.4% (n = 300,000). AID 1885;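 active means mean inhibition across valid replicates above about 55%, limit read from the data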;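 further: signal also drops with host cell toxicity which is not excluded here; 0% = plate median of DMSO wells and 100% = zero luminescence signal; higher percent means less beta-gal luminescence so fewer parasites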
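Incubation – ≥90 h infection period, 3 h prior cell attachment · System – NIH/3T3 fibroblasts plus reporter T. cruzi · Doses – compound pinned at 50 nL/well, DMSO · Read-out basis – percent inhibition of parasite-derived β-gal signal · Signal – luminescent β-galactosidase signal after 60 min lysis · Also added – 5000 T. cruzi trypomastigotes/well · Medium – Low-serum DMEM with 2% FBS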
CSC inhib – cancer stem cell inhibition; cancer stem cell-like cells viability, luminescence; inhibition, % at 7.5 µM; actives 1.1% (n = 300,000); in the data active means inhibition above about 75%; tested in HMLE shEcad cells
An asterisk follows results filed as active; u = inconclusive; x = no result shown.

SMILES | Calb FLC | SKKanGAS inh | Mdm2-MdmX inh | Beta cell apopt | T cruzi repl | CSC inhib
CCn1cc(CN2CCCC(C(=O)c3ccc(-c4ccccc4)cc3)C2)cn1 (stereo not given) | u | 8 | 35 | x | 65* | 25
Clc1ccc(SCc2cc(N3CCOCC3)nc(-c3ccccn3)n2)cc1 | 1 | -1 | 31 | 99* | 60* | 10
Cc1cc(Br)cc(Br)c1OCC(=O)NNC(=O)Nc1ccccc1 | -3 | 1 | 5 | -4 | -26 | -5
COc1ccc(/C=C2\CCCC3C2=NN(C(=O)CSc2ncn[nH]2)C3c2ccc(OC)cc2)cc1 (stereo not given) | -5 | 29 | 37 | -17 | 24 | 36
O=[N+]([O-])c1ccccc1N/N=C/c1cccc(O)c1O | 29 | 5 | -35 | 20 | -24 | 86*
CCc1ccc(C(=O)NNc2ccc(Cl)cc2)cc1 | 0 | 5 | 1 | 29 | 28 | 99*
CC(C)(C)c1ccccc1OCCN1CCCC1 | -16 | 0 | 24 | 0 | 60* | -20
CN(C)c1ccc(CNC(=O)CCS(=O)(=O)c2ccc3c(c2)n(C)c(=O)c(=O)n3C)cc1 | -6 | -2 | 18 | 7 | -13 | 3
CCOC(=O)c1nn(-c2cccc(OC)c2)c2nc(Nc3ccccc3)cc(=O)n12 | -2 | 62* | -7 | 0 | 17 | x
Cc1cc(S(=O)(=O)NCC(c2ccc(F)cc2)N2CCN(C)CC2)ccc1F (stereo not given) | 0 | 2 | -7 | 0 | 41 | 4
CCn1cc(C(=O)O)c(=O)c2cc(F)c(N3CCNCC3)cc21 | x | 4 | 22 | x | -4 | x
COc1ccc(N2Cc3ccccc3C2=NC(=O)c2cccc([N+](=O)[O-])c2)cc1 | 5 | 3 | -39 | 1 | 7 | 1
Clc1ccc(C2C3=C(Nc4ncnn42)c2ccccc2CC3)cc1 (stereo not given) | 12 | 70* | 12 | -7 | 4 | -3
CC(C)Cn1c(SCC(=O)N2CCc3ccccc3C2)nc2cc(Cl)ccc2c1=O | 5 | 37 | 25 | 115* | 18 | 32
CC(Oc1ccc(Cl)cc1Cl)c1nc(-c2ccc(NC(=O)c3cccnc3)cc2)no1 (stereo not given) | 2 | 26 | 17 | 101* | 41 | 20
COc1cccc(/C=N/NC(=O)CSc2nnc(C)n2-c2ccccc2)c1O | 18 | 16 | 28 | 11 | -17 | 77*
N#Cc1ccc(CSc2ccc(S(=O)(=O)N3CCCC3)cn2)cc1 | x | x | -26 | -2 | x | -6
O=C1N/C(=N\N=C\c2cccs2)SC1Cc1ccc(Cl)c(Cl)c1 (stereo not given) | -1 | 56* | 47 | -1 | 45 | 27
CC12CCC(C(=O)N3CCN(C(c4ccccc4)c4ccccc4)CC3)(OC1=O)C2(C)C (stereo not given) | 10 | 1 | -2 | -3 | 56* | 14
COc1ccc(C/C(N)=N/OC(=O)C(c2ccccc2)c2ccccc2)cc1OC | 4 | -11 | 46 | -1 | 16 | 32
CC1Cc2ccccc2N1C(=S)NC(=O)c1cccc(Br)c1 (stereo not given) | 26 | 93* | 31 | -5 | -19 | -10
CCN(CC(=O)Nc1ccccc1C(F)(F)F)C(=O)C1=COCCO1 | -10 | 1 | 5 | x | -10 | -11
Cc1cccc(NC(=O)CCN2CCN(C/C=C/c3ccccc3)CC2)c1 | 2 | 3 | 35 | 3 | 41 | 19
O=C(N/N=C/c1ccccc1[N+](=O)[O-])c1ccc2c(c1)OCCO2 | 0 | -15 | -129 | 2 | -6 | 25
CC(C)CC(=O)NCc1ccc2[nH]c3c(c2c1)CCCC3 | 119* | -4 | 18 | -4 | 4 | x
SMILES | Calb FLC | SKKanGAS inh | Mdm2-MdmX inh | Beta cell apopt | T cruzi repl | CSC inhib
CC(C)Sc1cc(N2CCCC2)nc(-c2ccccc2)n1 | -1 | 69* | 0 | 7 | 9 | 2
CCc1ccc(C2CC(c3cccc(Cl)c3)n3nc(N)nc3N2)cc1 (stereo not given) | 3 | 21 | 10 | 105* | 40 | 4
CN(CCNC(=O)C1CC(=O)N(c2ccc(F)c(Cl)c2)C1)Cc1ccccc1 (stereo not given) | -8 | -3 | 10 | -2 | 60* | 2
Cc1ccc(C)c(NC(=O)CCC(=O)N/N=C/c2ccc[nH]2)c1 | 30 | 1 | 16 | -4 | -19 | x
COc1cc2cc(C)c3nnc(SCC(=O)Nc4cc(C)on4)n3c2cc1OC | -4 | 2 | 5 | -6 | 4 | 11
COc1cc2oc3cc(C#Cc4ccc(N)cc4)ccc3c(=O)c2cc1OC | 4 | 58* | 33 | 68 | -9 | 4
O=C(NNC(=S)NC1CCCCC1)c1ccccc1Br | 58 | 2 | 1 | 1 | -8 | 14
CCCCn1c(N)c(N(CC(C)C)C(=O)c2ccc(OCc3c(C)noc3C)cc2)c(=O)[nH]c1=O | -1 | -6 | 9 | x | -5 | -11
COc1ccccc1COC(=O)c1ccc(S(=O)(=O)N2CCOCC2)cc1 | x | x | 6 | -7 | x | -5
CCCSc1nc2c(cnn2-c2ccccc2)c(=O)[nH]1 | 0 | 10 | 0 | -1 | 4 | 0
COc1ccc(-c2sc3cc(OC)c(OC)cc3c2C#CC2(O)CCCCC2)cc1 | x | x | 34 | 2 | x | 125*
CCc1nn(CCCC(=O)NCc2ccccc2Br)c(=O)c2cc3occc3n12 | -4 | 59* | 27 | 1 | 8 | -7
CC(=O)Nc1ccccc1NC(=O)C/C(C)=N/NC(=O)c1cccnc1 | 0 | -10 | 3 | -4 | -5 | -18
CCOc1cccc(CN2CCCC(CCC(=O)NCc3ccccc3F)C2)c1O (stereo not given) | 2 | 5 | 23 | -2 | 56* | 13
CCc1cc2c(COC(=O)c3cccc(NS(C)(=O)=O)c3)cc(=O)oc2cc1O | -7 | 50* | 14 | 5 | -1 | -1
CC1(C)C[C@H](O)[C@]2(CO)CC[C@]3(C)C(=CCC4[C@@]5(C)CC[C@H](O)C(C)(C)C5CC[C@]43C)[C@@H]2C1 (stereo not given in full) | x | x | 45 | 17 | x | 4
COC(=O)c1ccc2c(c1)c(-c1ccccc1)c(-c1ccccc1)n2C | x | x | -3 | x | x | x
O=Nc1c(-c2cccc([N+](=O)[O-])c2)nc2ncccn12 | 94* | 0 | 43 | 14 | 20 | 4
Cc1ccc2nc(N3C(=O)C(O)=C(C(=O)c4cc5ccccc5o4)C3c3cccs3)sc2c1 (stereo not given) | 43 | 104* | -97 | 4 | -12 | 1
CCN(CC(O)CON=C1c2ccccc2-c2ccccc21)S(=O)(=O)c1ccc(C)cc1 (stereo not given) | -6 | 30 | 22 | 5 | 62* | 46
c1csc(-c2csc3nc(CN4CCOCC4)nc(NCc4ccc5c(c4)OCO5)c23)c1 | 0 | 57* | 28 | 11 | 57* | 38
Cc1cc(OCCn2cnc3ccccc3c2=O)ccc1[N+](=O)[O-] | 25 | -1 | 0 | 7 | 4 | -5

Assay outcomes (PubChem BioAssay)
